High-throughput results as filed in PubChem.
Apaf1 inhib: human Apaf-1 inhibition. AID 489030. 0.71% of 330,000 active. inhibition, % at 20 µM. reconstituted apoptosome caspase-3 activity, DEVD-Rh110 fluorescence; active means inhibition of at least 40% at 20 µM;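 further: plate controls were DMSO wells for no effect and DEVD-CHO caspase inhibitor wells for full effect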
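Assay system: Apoptosome proteins | Medium: pH 7.5 Hepes buffer with CHAPS, BSA, DTT | Also added: Cytochrome c and DEVD-Rh110 substrate | Times: 30 min plus 50 min, RT | Detection: Rhodamine 110 fluorescence at Ex 480/Em 540 nm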
PREPL inh: human PREPL enzyme inhibition; recombinant PREPL, fluorescence polarization activity-based probe; inhibition, % at 5.96 µM; 0.68% of 320,000 active; AID 2751; in the data active means inhibition above about 43%;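 further: 0% = enzyme with DMSO and 100% = wells lacking enzyme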
Target sequence (Q4J6C6 whole entry, looked up): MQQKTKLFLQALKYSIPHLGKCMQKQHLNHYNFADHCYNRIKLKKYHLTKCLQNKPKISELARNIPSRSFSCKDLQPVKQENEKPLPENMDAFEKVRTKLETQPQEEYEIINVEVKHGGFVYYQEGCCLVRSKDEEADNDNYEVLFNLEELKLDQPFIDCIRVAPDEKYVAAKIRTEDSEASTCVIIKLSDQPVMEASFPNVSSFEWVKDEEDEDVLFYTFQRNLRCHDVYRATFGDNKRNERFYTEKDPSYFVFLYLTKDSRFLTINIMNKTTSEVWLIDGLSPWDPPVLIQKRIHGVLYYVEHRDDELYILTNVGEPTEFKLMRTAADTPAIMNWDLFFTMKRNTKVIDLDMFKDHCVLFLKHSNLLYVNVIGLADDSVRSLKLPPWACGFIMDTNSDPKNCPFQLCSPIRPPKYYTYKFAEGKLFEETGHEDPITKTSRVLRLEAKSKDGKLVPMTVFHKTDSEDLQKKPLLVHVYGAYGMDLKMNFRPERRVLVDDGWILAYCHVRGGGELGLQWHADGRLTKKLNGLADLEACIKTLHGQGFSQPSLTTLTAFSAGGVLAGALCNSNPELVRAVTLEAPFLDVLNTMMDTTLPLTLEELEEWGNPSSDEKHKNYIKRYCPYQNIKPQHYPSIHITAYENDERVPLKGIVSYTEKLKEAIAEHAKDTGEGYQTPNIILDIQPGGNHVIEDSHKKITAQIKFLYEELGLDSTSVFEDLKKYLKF
UBC13 polyUb: human UBC13 polyubiquitination inhibition; AID 485273; UBC13 polyubiquitin chain formation, TR-FRET; P61088; 0.47% of 330,000 active; inhibition, % at 20 µM; in the data active means inhibition above about 45%, passing the limit was not always enough
EBNA-1 inh: blocks EBNA-1 binding to DNA. AID 1950. 0.34% of 300,000 active. EBNA-1 DNA binding, fluorescence polarization. inhibition, % at 14.8 µM; in the data active means inhibition above about 28%
ZTA counter: counter-screen for EBNA-1 inhibitors: inhibitors of Epstein-Barr virus ZTA. inhibition, % at 11 µM. 0.15% of 320,000 active. ZTA-DNA binding, fluorescence polarization. P03206; in the data active means inhibition above about 33%
Apaf-1 inh conf: Apaf-1 inhibition, single-dose confirmed | inhibition, % at 20 µM | AID 504614 | shares compounds with Apaf1 inhib | reconstituted apoptosome, caspase-3 DEVD-Rh110 fluorescence | 25% of 1,800 active;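 active means mean inhibition of at least 40% at 20 µM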;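 further: plate controls were DMSO wells for no effect and DEVD-CHO caspase inhibitor control wells for full effect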
Rh110 interf inh: counter-screen for Apaf-1 inhibitors: fluorescence interference; activation (fluorescence interference), % at 20 µM; AID 504615; Rh110 fluorescence interference, quenched caspase reaction; shares compounds with Apaf1 inhib; 1,800 tested, under 10 active;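 active means signal rise of 40% or more at 20 µM, treated as a fluorescence artifact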
Fluor interf inh: shows fluorescence interference in the Apaf-1 inhibitor assay format | shares compounds with Apaf1 inhib | fluorescence interference counterscreen, Apaf-1 assay format | IC50, µM | 460 tested, under 10 active | AID 588538; call rule not given here
* = called active by the depositor; ? = inconclusive; . = no result shown. Compounds with a hit are over-represented: about 1.7% of the library has one in this group of screens.

SMILES | Apaf1 inhib | PREPL inh | UBC13 polyUb | EBNA-1 inh | ZTA counter | Apaf-1 inh conf | Rh110 interf inh | others
O=C(Nc1nc2ccccc2[nH]1)C1CCC1 | -14 | 0 | -3 | 4 | -7 | . | .
O=C(Nc1cccc(-c2nnc(-c3ccco3)o2)c1)c1ccccc1 | 8 | -21 | 6 | 3 | 24 | . | .
CNC(=S)NNC(=O)c1sccc1OCc1ccc(C)cc1 | 0 | 10 | -8 | -5 | -3 | . | .
CC(C)=CCC/C(C)=C/CNC(=O)C[C@H]1C[C@H](C(=O)N2CCOCC2)[C@@]2(C)c3[nH]c4ccc(Cl)cc4c3CCN2C1=O | 42* | . | . | . | . | 27 | 10
COc1ccc(OC)c2sc(N(CCN(C)C)C(=O)c3ccc4ccccc4c3)nc12 | 22 | 18 | 29 | -14 | -16 | . | .
CCCNc1c(F)c(F)c2c(C)c3ccccc3nc2c1F | 51* | 13 | -25 | 4 | 6 | 33 | 4
CCOc1ccc(S(=O)(=O)N2CCCCCC2)cc1 | 2 | -1 | -10 | 1 | -7 | . | .
CCOc1ccc2nc(NC3=NC(c4ccc(OC)cc4)CC(=O)N3)nc(C)c2c1 (stereo not given) | 79* | 10 | 22 | -6 | 11 | 70* | 7 | Fluor interf inh=>100
CCOC(=O)CC(NC(=O)Cc1ccccc1)c1ccccc1Cl (stereo not given) | -11 | 4 | -5 | 4 | -19 | . | .
O=C(COC(=O)c1nc(Cl)ccc1Cl)NCc1ccccc1 | -6 | -3 | 11 | -1 | -14 | . | .
COc1cc(/C=C2\C(=O)N(CCC#N)N=C2C)ccc1OCC(=O)Nc1ccccc1 | 93* | 1 | -35 | -2 | 4 | 7 | -2
O=C(c1cc2nc(-c3ccc(F)cc3)cc(C(F)(F)F)n2n1)N1CCCCC1c1cccnc1 (stereo not given) | 10 | -2 | -1 | 9 | 18 | . | .
CCN(CC)C(=O)CSc1nnc(-c2cccnc2)n1CCc1ccccc1 | -5 | 4 | -5 | 8 | -4 | . | .
COc1ccc2c(c1)Cc1sc(NC(=O)c3ccco3)nc1-2 | 85* | 13 | -50 | -2 | 3 | 56* | 5 | Fluor interf inh=>100
CC(=O)C1=C(c2cccc([N+](=O)[O-])c2)N(C(C)=O)n2c(C)nnc2S1 | 44* | 3 | 0 | 15 | 7 | 40 | 9
O=S(=O)(c1ccc(N2CCCC2)nc1)N1CCOCC1 | -18 | 9 | -4 | -3 | 7 | . | .
Cc1ccccc1Cn1cc(C)c(=O)[nH]c1=O | 2 | 18 | 2 | -5 | -8 | . | .
CCCCOc1ccc(C(=O)NCC(=O)NCC(c2cccs2)N2CCOCC2)cc1 (stereo not given) | 41* | 6 | 18 | . | 20 | 42* | 13 | Fluor interf inh=>100
O=C1NCC(c2ccccc2)C1C(=O)N/N=C\c1ccc(-c2ccc(Cl)c(Cl)c2)o1 (stereo not given) | 29 | -2 | 8 | -1 | 10 | . | .
CN(C)S(=O)(=O)c1ccc(NC(=O)CN2CCCC2c2ccc3c(c2)OCCCO3)cc1 (stereo not given) | 46* | 11 | 19 | . | 6 | 32 | 4
O=C(CCCn1c(=S)[nH]c2ccc(Br)cc2c1=O)NCc1ccccn1 | 2 | -2 | 27 | -2 | -15 | . | .
Cc1[nH]n(-c2ccccc2)c(=O)c1C(=O)c1cccc(F)c1 | -5 | 0 | -2 | -2 | 1 | . | .
Cc1nn(Cc2c(F)c(F)c(F)c(F)c2F)c(C)c1NC(=O)c1ccc(COc2ccc(Cl)cc2Cl)o1 | 46* | 4 | 0 | -2 | -15 | 21 | 6
CCN1/C(=C/c2ccc3cc(C)ccc3[n+]2CC)Sc2ccc3sccc3c21 | 62* | 39 | ? | -3 | -12 | 60* | -9 | Fluor interf inh=>100
NC(=O)CSc1nc2scc(-c3ccc(Cl)cc3)c2c(=O)n1Cc1ccccc1 | 47* | 3 | -16 | 0 | -17 | 18 | 2
SMILES | Apaf1 inhib | PREPL inh | UBC13 polyUb | EBNA-1 inh | ZTA counter | Apaf-1 inh conf | Rh110 interf inh | others
CCOc1cc(/C=C2/C(=O)N(c3ccccc3)N=C2C)ccc1OC(=O)c1cccs1 | 69* | 54* | -67 | 6 | 6 | 33 | 4
CSc1ccc(CN(C)C(=O)c2cccc(S(=O)(=O)NCc3ccccc3)c2)cc1 | 67* | 1 | 17 | -6 | -2 | 36 | 5
CCOc1ccc(/C=N/NC(=O)CCC(=O)Nc2ccc(F)cc2)cc1 | 1 | 12 | 3 | 2 | -4 | . | .
Cc1nc(C(=O)Nc2ccc(Cl)cc2)sc1C1(C)CC(c2cccc([N+](=O)[O-])c2)=NO1 (stereo not given) | 0 | -2 | -19 | 1 | -1 | . | .
C=CCn1c(N)c(C(=O)NCC2CCCO2)c2nc3ccccc3nc21 (stereo not given) | 78* | 5 | -15 | -5 | 5 | 11 | -187
CCOC(=O)C(C(=O)OCC)c1cc(Br)c2noc3c2c1C(=O)c1ccccc1-3 | 89* | 23 | -110 | 5 | 7 | 74* | -7 | Fluor interf inh=>100
COc1ccc(-c2ccc(C(c3c(C)[nH][nH]c3=O)c3c(C)[nH][nH]c3=O)o2)c([N+](=O)[O-])c1 | 75* | . | -59 | . | . | 19 | -1
CC(=O)Oc1ccc(/C=C2/C(=O)N(c3ccccc3)N=C2C)cc1 | 91* | 12 | -58 | 13 | -25 | 12 | -2
C#CCOCCOCCOCCNc1nc(N2CCN(C(=O)[C@H](CCC(=O)O)n3cc(C(N)CO)nn3)CC2)nc(N2CCN(C(=O)[C@H](Cc3cc4ccccc4[nH]3)n3cc(C(N)[C@H](C)CC)nn3)CC2)n1 (stereo not given in full) | 31 | 18 | 25 | 1 | 13 | . | .
COC(=O)[C@@]12CCCCN1[C@H](c1ccc(-c3cc(C(C)=O)cs3)cc1)[C@H]1C(=O)N(C)C(=O)[C@H]12 | 21 | 6 | 11 | -7 | 20 | . | .
COC1=C(Nc2ccccc2OC)C(=O)c2ccccc2C1=O | 54* | -1 | -141 | -11 | -12 | 14 | 11
CC(C)NC(=O)NC(=O)COC(=O)c1ccccc1Oc1ccccc1 | 17 | 2 | -6 | 5 | -9 | . | .
O=C(Cc1ccc([N+](=O)[O-])cc1)N/N=C/c1cccnc1 | -19 | 0 | -1 | 0 | 8 | . | .
O=C1N[C@@H](c2ccccc2)COC(=O)[C@@H](Cc2ccc(F)cc2)C/C=C\C[C@H]1CC(=O)N(CCO)Cc1ccccc1 | 30 | 37 | -9 | . | . | . | .
CCCCn1cnc2sc3c(c2c1=N)CCCC3 | -1 | 22 | 0 | -2 | -14 | . | .
Cc1ccc(-c2nn(CC(=O)NC(C)c3ccccc3)c(=O)c3ccccc23)cc1 (stereo not given) | 17 | -9 | 5 | 9 | 2 | . | .
Oc1ccc(Br)cc1CNc1cccc2cccnc12 | 90* | 28 | -140 | 2 | -7 | 48* | 8 | Fluor interf inh=>100
CCOC(=O)c1ccc(NC(=O)CSc2nnc(CNC(=O)c3c(F)cccc3Cl)o2)cc1 | 3 | 13 | 2 | -1 | -17 | . | .
COc1cccc(C(=O)N2CCN(C3CCCCC3)CC2)c1 | 2 | . | -6 | . | . | . | .
